Tests used:
[1] = system: subcutaneous MDA-MB-231 tumor xenografts; assay: Whole body and ex vivo fluorescence imaging of NP distribution; format: in vivo, female athymic nude mice; settings: ICG-labeled, tail vein, imaged over 24 h
[2] = system: E/P-selectin on activated HUVECs; assay: Competitive inhibition of FITC-labeled QA-NP binding to activated HUVECs; format: cell-based, human; settings: 30 min pre-incubation; flow cytometry
Outline: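 HUVECs (passage 4, EGM-2, on rat-tail collagen I) were activated with 10 ng/mL TNF-α for 4 h. Free ligand, anti-E-selectin or anti-P-selectin antibody, or unlabeled nanoparticles were pre-incubated for 30 min. FITC-labeled particles (0.2 mg/mL) were then added for 2 h at 37 °C. Cells were washed twice with PBS, trypsinized, resuspended in cold PBS, and read for FL-1 fluorescence (488/525 nm).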

[3] = system: HUVECs; assay: Cytotoxicity of QA-NH2 on HUVECs; format: cell-based, human; settings: 1 nM to 1 mM, 24 h, MTT
Outline: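 HUVECs were seeded at 10,000 cells per well on rat-tail collagen I; one group was pre-activated with 10 ng/mL TNF-α for 4 h. Test compound was added at 1 nM to 1 mM for 24 h. MTT (75 μg) was then added for 4 h, formazan was dissolved in 50% DMF/20% SDS at pH 5, and absorbance was read at 562 nm.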

Row | SMILES | tumor fluorescence in whole body imaging [1] | QA-NP binding to activated HUVECs after pre-treatment with competitor [2] | effect on HUVEC proliferation [3]
1 | CC1(C)C(/C=C/C=C/C=C/C=C2\N(CCCCS(=O)(=O)O)c3ccc4ccccc4c3C2(C)C)=[N+](CCCCS(=O)(=O)[O-])c2ccc3ccccc3c21 [free ICG, indocyanine green] | did not show fluorescence in tumors at all time points | – | –
2 | Nc1cc(NC(=O)[C@]2(O)C[C@@H](O)[C@@H](O)[C@H](O)C2)cc(C(=O)O)c1 [QA-NH2, 3-amino-5-((1S,3R,4S,5R)-1,3,4,5-tetrahydroxycyclohexane-1-carboxamido)benzoic acid] | – | reduced | no adverse effects
